Measurements from different studies.
Protocols differ between the studies behind these lines.
Observed: metabolic stability

| Compound | test system | setting | endpoint | value |
| --- | --- | --- | --- | --- |
| O=c1ccc2ccc(O)cc2o1 | mouse, liver microsomes | – | scaled CLint | 3050 mL/min/kg |
| CC(C)Oc1ccc(S(=O)(=O)c2ccc(Oc3cc(OCC(N)=O)c(C(=O)C(Cl)Cl)cc3[N+](=O)[O-])cc2)cc1 | mouse, liver microsomes | – | microsomal CLint | 197 µL/min/mg |
| CC1(CN)CCN(c2cnc3c(Sc4ccncc4Cl)n[nH]c3n2)CC1 | mouse, liver microsomes | – | scaled CLint | 8.71 mL/min/kg |
| CCN(CCN)c1ccc(Nc2cc(NC3CC3)n3ncc(C#N)c3n2)cc1-n1cnnc1 | male CD-1 mouse, hepatocytes | 1 µM, serum-free | scaled CLint | < 32 mL/min/kg |
| Cc1ccc(Cn2cc(C(=O)NN)c(=O)c3cc(Oc4ccccc4)ccc32)cc1 | male CD-1 mouse, liver microsomes | 1 µM | microsomal CLint | < 11.6 µL/min/mg |
| O=C(O)Cc1ccccc1Nc1c(Cl)cccc1Cl | mouse, liver microsomes | – | scaled CLint | 90.3 mL/min/kg |
| O=c1ccc2cc(O)ccc2o1 | mouse, liver microsomes | – | microsomal CLint | 170 µL/min/mg |
| CCOc1ccc2ccc(=O)oc2c1 | male CD-1 mouse, hepatocytes | 1 µM | hepatocyte CLint | > 46.2 µL/min/10⁶ cells |
